Consider 14 molecules from ChEMBL document CHEMBL1955813, “Synthesis of new troglitazone derivatives: anti-proliferative activity in breast cancer cell lines and preliminary toxicological study” (Eur J Med Chem, 2012).

Data set [1] is described as follows: Cytotoxicity against human hepatocytes assessed as cell viability at 100 uM after 90 mins by MTT assay relative to control. The format is cell-based, Hepatocyte. As to conditions: read-out: Activity. An outline of the steps:
(§1)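 Cryopreserved primary human hepatocytes, 0.1 × 10⁶ cells/well in DMEM with gentamycin, insulin, 10 µM dexamethasone, 37 °C, 5% CO₂. Equilibrated 30 min with stirring at 900 rpm, then compound or DMSO (0.4%) added, 0.5–100 µM (7 levels), triplicate. After 90 min, MTT added for 30 min at 37 °C; formazan dissolved in DMSO, A595; viability as % of DMSO control.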

The test system of a further data set is MDA-MB-231. The experiment in a line: Antiproliferative activity hormone-independent human MDA-MB-231 cells after 24 hrs by luminescent cell viability assay. The format is functional, cell-based. The following applies: MDA-MB-231, 24 h. An outline of the steps:
(§2)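 Seeded at 8.10⁴ cells/well; after 24 h attachment, medium switched to 1% FCS with 2 mM L-glutamine and compounds added. MCF-7 grown in phenol red DMEM, MDA-MB-231 in L-15 (both 10% FCS, 37 °C). Exposure 24 h; controls 0.1% DMSO. Cells washed, trypsinized, quantified by CellTiter-Glo luminescence. Triplicate; IC50 = concentration halving viable cell number.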

The test system of a further data set is MCF7. Kind of data set: Antiproliferative activity hormone-dependent human MCF7 cells after 24 hrs by luminescent cell viability assay. The following applies: MCF7, 24 h. It counts as functional, cell-based. An outline of the steps: as §2
In the next data set the test system is Hepatocyte. The experiment in a line: Cytotoxicity against human hepatocytes assessed as cell viability up to 50 uM after 90 mins by MTT assay. The format is cell-based. The following applies: 1.5 h. An outline of the steps: as §1
(Tetrazolium assays rely on reduction of a dye to a coloured formazan, in cell work by metabolically active cells.)

Data set [2] in a line: Ratio of drug level in liver to plasma in rat. It counts as ADME, tissue-based. As to conditions: liver and plasma.
Data set [3] is described as follows: Cmax in human at 600 mg/day. It counts as ADME, organism-based. On the set-up: dose 600 mg/day. As to conditions: plasma.

For orientation: pIC50 means the negative decadic logarithm of the IC50, by convention in mol/L. Lower therefore signals a large IC50. Usually Kp stands for tissue or fluid exposure divided by exposure in the circulation. By Cmax is commonly meant the peak of the concentration-time curve.

pIC50: −log10 of the molar value. Where only a bound is given, the exact number is not on record here.

Turning to `Cc1c(C)c2c(c(C)c1OC(=O)CCCCCCCNC(=O)CCCC[C@@H]1SC[C@@H]3NC(=O)N[C@@H]31)CCC(C)(COc1ccc(/C=C3\SC(=O)NC3=O)cc1)O2` (stereo partly drawn), the viability at 1.5 h, 100 µM in data set [1] amounted to 61%. In addition, the pIC50 with MDA-MB-231 is 5.43; with MCF7, 4.59.

Regarding `Cc1c(C)c2c(c(C)c1OC(=O)CCCC[C@@H]1SC[C@@H]3NC(=O)N[C@@H]31)CCC(C)(COc1ccc(/C=C3\SC(=O)NC3=O)cc1)O2` (mixture of isomers), in data set [1], the viability at 1.5 h, 100 µM stood at 66%. Also, the pIC50 in the data set with MDA-MB-231 was 5.46; in the data set on MCF7, 4.95.

In the case of `Cc1c(C)c2c(c(C)c1OC(=O)CCCC[C@@H]1SC[C@@H]3NC(=O)N[C@@H]31)CCC(C)(COc1ccc(CC3SC(=O)NC3=O)cc1)O2` (mixture of isomers), in data set [1], the viability at 1.5 h, 100 µM worked out at 50%. Also, the pIC50 in the data set on MDA-MB-231 was 5.19; in the data set with MCF7, 4.80.

`Cc1c(C)c2c(c(C)c1OC(=O)OC(C)(C)C)CCC(C)(COc1ccc(/C=C3\SC(=O)NC3=O)cc1)O2` (racemic): the viability at 1.5 h, 100 µM in data set [1] is 75%. The pIC50 is 5.48 with MDA-MB-231 and 5.11 with MCF7.

For `Cc1cc(C)c2c(c1C)OC(C)(COc1ccc(/C=C3\SC(=O)NC3=O)cc1)CC2` (racemic), in the data set with Hepatocyte, the Activity entry is “Non-toxic”. Besides, the viability at 1.5 h, 100 µM in data set [1] turned out to be 84%. Moreover, the pIC50 in the data set on MDA-MB-231 was 4.97; in the data set with MCF7, 4.90.

For the molecule `Cc1c(C)c2c(c(C)c1OC(=O)CCCCCCCNC(=O)OC(C)(C)C)CCC(C)(COc1ccc(/C=C3\SC(=O)NC3=O)cc1)O2` (racemic), the Activity result with Hepatocyte is “Non-toxic”. For the same molecule, the viability at 1.5 h, 100 µM in data set [1] was 79%. Also, the pIC50 with MDA-MB-231 was 5.49; with MCF7, 4.89.

In the case of `Cc1c(C)c2c(c(C)c1OC(=O)CCCCCCCN)CCC(C)(COc1ccc(/C=C3\SC(=O)NC3=O)cc1)O2` (racemic), the viability at 1.5 h, 100 µM in data set [1] was 57%. For the same molecule, the pIC50 in the data set with MDA-MB-231 is 5.30; with MCF7 it was 5.49.

As for `CC(=O)NCCNC(=O)CCC(=O)Oc1c(C)c(C)c2c(c1C)CCC(C)(COc1ccc(/C=C3\SC(=O)NC3=O)cc1)O2` (racemic), the viability at 1.5 h, 100 µM in data set [1] came to 75%. For the same molecule, the values for the pIC50 in the data set with MDA-MB-231 and in the data set on MCF7 were less than 4.60 and less than 4.30, respectively.

For the molecule `Cc1c(C)c2c(c(C)c1OC(=O)OC(C)(C)C)CCC(C)(COc1ccc(CC3SC(=O)NC3=O)cc1)O2` (racemic), in data set [1], the viability at 1.5 h, 100 µM is 47%. In addition, the pIC50 is 5.42 with MDA-MB-231 and 4.95 in the data set on MCF7.

For `Cc1cc(C)c2c(c1C)OC(C)(COc1ccc(CC3SC(=O)NC3=O)cc1)CC2` (racemic), the viability at 1.5 h, 100 µM in data set [1] turned out to be 66%. In addition, the pIC50 in the data set with MDA-MB-231 is 4.91; in the data set with MCF7, 4.70.

As to `Cc1c(C)c2c(c(C)c1OC(=O)CCC(=O)O)CCC(C)(COc1ccc(CC3SC(=O)NC3=O)cc1)O2` (racemic), the viability at 1.5 h, 100 µM in data set [1] stood at 76%. Further, the values for the pIC50 with MDA-MB-231 and in the data set on MCF7 were less than 4.60 and less than 4.30, respectively.

As for `Cc1c(C)c2c(c(C)c1O)CCC(C)(COc1ccc(/C=C3\SC(=O)NC3=O)cc1)O2` (racemic), the Activity result in the data set with Hepatocyte is “Non-toxic”. In data set [1], the viability at 1.5 h, 100 µM turned out to be 63%. Further, the pIC50 was 4.78 in the data set with MDA-MB-231 and 4.53 in the data set on MCF7.

Take `Cc1c(C)c2c(c(C)c1OC(=O)CCC(=O)O)CCC(C)(COc1ccc(/C=C3\SC(=O)NC3=O)cc1)O2` (racemic): in data set [1], the viability at 1.5 h, 100 µM came out at 54%. The negative logarithm of the IC50 (pIC50) with MDA-MB-231 was less than 4.60; with MCF7 it was less than 4.30.

For `Cc1c(C)c2c(c(C)c1O)CCC(C)(COc1ccc(CC3SC(=O)NC3=O)cc1)O2` (stereo not drawn) [TROGLITAZONE], the Activity result in the data set on Hepatocyte was “Non-toxic”. In data set [2], the Kp was found to be 10. In addition, the Cmax in data set [3] was 6.3 µM. The viability at 1.5 h, 100 µM in data set [1] was 52%. Moreover, the pIC50 in the data set on MDA-MB-231 is 4.80; in the data set on MCF7, 4.45.
